# Measured values from different studies.
# Protocols differ between the studies behind these lines.
# Target: Serine/threonine-protein kinase 4 (STK4, Homo sapiens, UniProt Q13043)
# Sequence (Q13043 1-487, as in one of the studies): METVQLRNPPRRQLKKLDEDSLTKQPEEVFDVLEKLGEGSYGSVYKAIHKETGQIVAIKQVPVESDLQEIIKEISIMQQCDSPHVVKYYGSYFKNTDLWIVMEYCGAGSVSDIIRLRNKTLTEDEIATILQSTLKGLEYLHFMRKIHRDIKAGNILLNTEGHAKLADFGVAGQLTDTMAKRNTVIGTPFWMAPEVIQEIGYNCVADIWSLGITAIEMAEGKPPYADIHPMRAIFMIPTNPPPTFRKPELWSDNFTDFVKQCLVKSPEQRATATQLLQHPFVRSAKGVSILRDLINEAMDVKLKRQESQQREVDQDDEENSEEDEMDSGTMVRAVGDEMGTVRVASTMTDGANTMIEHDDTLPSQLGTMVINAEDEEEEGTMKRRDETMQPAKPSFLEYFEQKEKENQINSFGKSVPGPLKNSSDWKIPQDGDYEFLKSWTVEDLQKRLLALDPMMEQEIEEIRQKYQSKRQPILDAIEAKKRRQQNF
Compound,observed,technique,concentration,remaining binding [%]
CC1CCCN1c1nccc(-c2cnn3ncccc23)n1 (centres unmarked),binding,,1 µM,98
CSc1cccnc1N1CCN(Cc2nc3ccccc3[nH]2)CC1,cell-free assay,competition with immobilised ligand,1 µM,85
COc1cnc(Nc2cccc(S(N)(=O)=O)c2)nc1N1CCN(c2ccccc2)C(=O)C1,binding,competition with immobilised ligand,1 µM,98
CS(=O)(=O)c1cc(C2(NC(=O)c3cncc4c3cnn4-c3ccc(F)cc3)CC2)ccn1,cell-free assay,competition with immobilised ligand,1 µM,77
N[C@H]1CCN(c2nccc(-c3cnn4ncccc34)n2)C1,binding,,1 µM,100
Cc1cnc(Nc2ccc(C(=O)N3CCC(N4CCCC4)CC3)cc2)nc1-c1cc2ccccc2s1,binding,competition with immobilised ligand,1 µM,100
C[C@H]1CCN(c2nccc(-c3cnn4ncccc34)n2)C1,binding,,1 µM,82
CCN1CCN(Cc2ccc(C(=O)Nc3ccc(C)c(Oc4ccc5c(c4)CC(=O)N5)c3)cc2C(F)(F)F)CC1,binding,competition with immobilised ligand,1 µM,100
Nc1ncc2c(n1)-c1c([nH]c3ccc(C#CC4CC4)cc13)CCCC2,binding,competition with immobilised ligand,1 µM,100
CCCOc1ccc([C@@H]2[C@@H](C(=O)O)[C@H](c3ccc4c(c3)OCO4)CN2CC(=O)Nc2c(CC)cccc2CC)cc1,cell-free assay,competition with immobilised ligand,1 µM,95
CN(C)c1nccc(-c2cnc3ncccn23)n1,binding,,1 µM,88
Cc1c[nH]c2nccc(Oc3c(F)cc(Nc4cc(Cl)nc(N)n4)cc3F)c12,cell-free assay,competition with immobilised ligand,0.1 µM,100
O=C(c1ccc(Nc2nccc(-c3cc4ccccc4s3)n2)cc1)N1CCC(N2CCCC2)CC1,binding,competition with immobilised ligand,1 µM,100
c1cnn2ncc(-c3ccnc(N4CCC45COC5)n3)c2c1,binding,,1 µM,89
O=C1CCc2cc(Nc3cc(OC4CCOCC4)c([N+](=O)[O-])cc3Cl)ccc2N1,cell-free assay,competition with immobilised ligand,1 µM,100
COc1cnc(Nc2cccc(S(N)(=O)=O)c2)nc1N1CCN(c2ccccc2)CC1,binding,competition with immobilised ligand,1 µM,100
O=C(NCCCN1CCOCC1)c1ccc(Nc2nccc(-c3cc4ccccc4s3)n2)cc1,binding,competition with immobilised ligand,1 µM,100
Cc1cnn2ncc(-c3ccnc(N(C)C)n3)c2c1,binding,,1 µM,97
O=C(NCCCC1CCCCC1)c1ccc(CNC(=O)c2cnn(-c3ccccc3)c2C(F)(F)F)cc1,cell-free assay,competition with immobilised ligand,0.1 µM,100
O=C(NCC1CCOCC1)c1n[nH]cc1NC(=O)c1c(F)cccc1F,binding,competition with immobilised ligand,1 µM,100
